According to ChEMBL document CHEMBL1145071, “Oxindole-based compounds are selective inhibitors of Plasmodium falciparum cyclin dependent protein kinases” (J Med Chem, 2003):

Assays:
Protein kinase Pfmrk = biological target: T1, Protein kinase Pfmrk (Plasmodium falciparum, UniProt P90584); test: Inhibitory activity against Plasmodium falciparum cyclin dependent protein kinase, Pfmrk
T1 sequence (P90584 whole entry): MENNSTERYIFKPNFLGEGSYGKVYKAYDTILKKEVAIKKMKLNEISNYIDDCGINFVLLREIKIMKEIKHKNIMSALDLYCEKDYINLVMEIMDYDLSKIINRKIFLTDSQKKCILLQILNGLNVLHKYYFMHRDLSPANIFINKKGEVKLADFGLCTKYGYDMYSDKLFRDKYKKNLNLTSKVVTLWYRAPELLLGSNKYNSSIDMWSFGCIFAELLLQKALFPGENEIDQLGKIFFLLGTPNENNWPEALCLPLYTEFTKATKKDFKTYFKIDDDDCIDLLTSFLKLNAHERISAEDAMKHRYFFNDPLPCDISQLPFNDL

[1] = biological target: Cyclin-dependent kinase 1/cyclin B (Homo sapiens, UniProt P06493); test: Inhibition of human Cyclin-dependent kinase 1 cyclin B; type: protein-complex assay
PFPK5(P.falciparum) = PFPK5(P.falciparum) (Plasmodium falciparum, UniProt P61075); test: Inhibition of Plasmodium falciparum cyclin dependent protein kinase, PfPK5
Plasmodium falciparum [2] = test: Inhibitory activity against Plasmodium falciparum D6; type: functional, organism-based
Summary of the method: (§1)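 Cultured D6 (chloroquine-sensitive) and W2 (chloroquine-resistant) clones in A+ red cells, 6% hematocrit, 10% human serum, 90% N2/5% O2/5% CO2. Cultures at 3% parasitemia with at least 70% rings placed in drug-precoated wells for 24 h. [3H]-hypoxanthine then added for a further 18 h; uptake counted after harvest. IC50 from four-parameter nonlinear regression.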

Plasmodium falciparum [3] = test: Inhibitory activity against Plasmodium falciparum W2; type: functional, organism-based; summary of the method: as §1

Chain of PFPK5(P.falciparum) (P61075 whole entry, looked up): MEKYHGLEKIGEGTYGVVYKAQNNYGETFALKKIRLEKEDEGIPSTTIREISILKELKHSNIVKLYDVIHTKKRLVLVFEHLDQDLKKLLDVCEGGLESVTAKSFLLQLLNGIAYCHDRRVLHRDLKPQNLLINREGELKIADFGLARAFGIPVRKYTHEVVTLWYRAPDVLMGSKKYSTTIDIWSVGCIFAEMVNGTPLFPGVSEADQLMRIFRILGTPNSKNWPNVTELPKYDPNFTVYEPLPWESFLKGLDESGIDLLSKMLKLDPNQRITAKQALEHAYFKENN

Compound	IC50 (Protein kinase Pfmrk)	IC50 [1]	IC50 (PFPK5(P.falciparum))	IC50 (Plasmodium falciparum [2])	IC50 (Plasmodium falciparum [3])
O=C1Nc2ccccc2/C1=C\c1ccc(O)cc1	> 42 µM				
O=C1Nc2ccccc2/C1=C/C(=O)c1ccc(Br)cc1	3.5 µM	12 µM	130 µM	> 15.2 µM	> 15.2 µM
Cc1ccc(C(=O)/C=C2/C(=O)Nc3ccc(Br)cc32)cc1	2.9 µM	29 µM	120 µM	> 14.6 µM	> 14.6 µM
O=C1Nc2ccccc2/C1=C\C(=O)c1ccccc1	4 µM	> 16 µM	150 µM	> 20 µM	> 20 µM
N#C/C(C(N)=O)=C1\C(=O)Nc2ccccc21	24 µM				
O=C1Nc2ccccc2/C1=C\c1ccc(Cl)cc1	> 37 µM				
CC(=O)/C=C1/C(=O)Nc2ccccc21	> 37 µM				
CC(C)(C)C(=O)/C=C1/C(=O)Nc2ccccc21	> 44 µM				
O=C1Nc2ccc(Br)cc2/C1=C\C(=O)c1ccc(F)cc1	1.4 µM	29 µM	190 µM	> 14.4 µM	> 14.4 µM
C/N=C/c1c(O)[nH]c2ccccc12	> 57 µM				
COc1cc2ncnc(Nc3cccc(O)c3)c2cc1OC	168 µM				
COc1ccc2c(c1)/C(=C1/SC(=S)NC1=O)C(=O)N2	17.1 µM				
O=C1Nc2ccccc2/C1=C\c1ccc(C(F)(F)F)cc1	4.3 µM				
O=C1NC(=S)S/C1=C1\C(=O)Nc2ccc(F)cc21	> 19 µM				
O=C1Nc2ccccc2/C1=C\C1CCCCN1 (configuration not stated)	> 21 µM				
CCOC(=O)/C(C#N)=C1/C(=O)Nc2ccccc21	41.7 µM				
O=C1Nc2ccccc2/C1=C\c1c(Cl)cccc1Cl	17 µM				
O=C1Nc2ccc(Br)cc2/C1=C/C(=O)c1ccccc1	3.1 µM	30 µM	120 µM	> 15.2 µM	> 15.2 µM
CN[C@@H]1C[C@H]2O[C@@](C)([C@@H]1OC)n1c3ccccc3c3c4c(c5c6ccccc6n2c5c31)C(=O)NC4 (single isomer, unassigned) [STAUROSPORINE]	4 µM			0.19 µM	0.15 µM
O=C1Cc2c([nH]c3ccc([N+](=O)[O-])cc23)-c2ccccc2N1 [ALSTERPAULLONE]	51 µM			4.3 µM	4.3 µM
COC(=O)[C@@]1(Cc2ccc(O)c(CC=C(C)C)c2)OC(=O)C(O)=C1c1ccc(O)cc1 [BUTYROLACTONE I]	94 µM			11.7 µM	11.7 µM
O=Nc1c(-c2c(O)[nH]c3ccccc23)[nH]c2ccccc12 [INDIRUBIN-3-MONOXIME]	30 µM			0.6 µM	1.1 µM
O=C1Cc2c([nH]c3ccc(Br)cc23)-c2ccccc2N1 [KENPAULLONE]	15 µM			3.8 µM	3.8 µM
Cn1cnc2c(NCc3ccccc3)nc(NCCO)nc21 [OLOMOUCINE]	> 1000 µM			2.7 µM	8 µM
CC(C)[C@H](CO)Nc1nc(Nc2cccc(Cl)c2)c2ncn(C(C)C)c2n1 [PURVALANOLA]	26 µM			2.6 µM	9.2 µM
CC[C@H](CO)Nc1nc(NCc2ccccc2)c2ncn(C(C)C)c2n1 [SELICICLIB]	> 1000 µM			33 µM	28 µM
